IC50 and ED50 data for nine molecules are collected here from ChEMBL document CHEMBL1123727, “Synthesis of 6-substituted beta-carbolines that behave as benzodiazepine receptor antagonists or inverse agonists” (J Med Chem, 1987).

A short description of experiment [1]: In vitro displacement of [3H]-diazepam from GABA-A benzodiazepine receptor in rat cerebral cortex. It is filed as tissue-based. In outline: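 Cortex from adult male Sprague–Dawley rats homogenized in 50 mM Tris-HCl pH 7.4, washed three times and resuspended. Incubated with varying test concentrations and [3H]diazepam (2 nM final) for 90 min at 4 °C. Ended by GF/B filtration, radioactivity counted by scintillation. Nonspecific binding defined with 5 μM flunitrazepam. IC50 reported.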
(In general: Displacement assays read how much labelled ligand stays bound in the presence of the test substance.)

The target in experiment [2] is GABA-A receptor; anion channel. The experiment can be described thus: In vitro displacement of [3H]diazepam from GABA-A benzodiazepine receptor in rat cerebral cortex. The format is tissue-based. Put shortly: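 Cortex from adult male Sprague–Dawley rats homogenized in 50 mM Tris-HCl pH 7.4, homogenization–centrifugation repeated three times in total. Membranes incubated with graded compound concentrations and [3H]diazepam (final 2 nM) for 90 min at 4 °C. Bound ligand collected by rapid GF/B filtration and counted by liquid scintillation. Nonspecific binding defined with 5 μM flunitrazepam.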

In experiment [3] the test system is Mus musculus. The experiment is described as follows: Dose required to antagonize Diazepam (2.5 mg/kg) anticonvulsant effects in mice treated with pentylenetetrazole (80 mg/kg) (inactive). It is filed as functional, organism-based.
Experiment [4] relates to Mus musculus. The experiment can be described thus: Dose required to induce convulsions in mice treated with subconvulsant pentylenetetrazole (40 mg/kg). The format is functional. Put shortly: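 Adult male mice (20–25 g) given drug ip (suspended in 10% diluted emulphor–90% saline, HCl salts), then challenged 5 min later with subconvulsant PTZ (40 mg/kg ip). Two independent raters observed clonic-tonic convulsions. ED50 = dose inducing convulsions in 50% of mice. Highest dose tested 40 mg/kg.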

Experiment [5] deals with Mus musculus. The experiment is described as follows: Dose required to antagonize Diazepam (2.5 mg/kg) anticonvulsant effects in mice treated with pentylenetetrazole (80 mg/kg). The format is functional. Put shortly:
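Adult male mice (20–25 g) given diazepam 2.5 mg/kg ip in 10% diluted emulphor–90% saline. Drug or vehicle given ip 5 min later, then PTZ 80 mg/kg ip (CD100) after another 5 min. Two independent raters scored clonic-tonic convulsions; animals counted protected if seizure-free for 15 min. ED50 = dose antagonizing diazepam's anticonvulsant effect in 50% of mice.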

The test system of experiment [6] is Mus musculus. The experiment is described as follows: Dose required to induce convulsions in mice treated with subconvulsant pentylenetetrazole (40 mg/kg) (inactive). It is filed as functional, organism-based.

As usually defined, the IC50 is the concentration that gives 50% inhibition. A high value points to weaker potency in that assay. As usually defined, the ED50 is the dose that gives a 50% effect, or the effect in half of the subjects.

Calls of active or inactive are those of the source. No cut-off for these calls is given here.

For the molecule `c1ccc2c(c1)[nH]c1cnccc12` [NORHARMANE], the IC50 in experiment [1] was 1620 nM.
Molecule `Nc1ccc2[nH]c3cnccc3c2c1` came in with an IC50 in experiment [2] of 1300 nM.
Regarding `OCc1cc2c3cc(NCc4ccccc4)ccc3nc-2c[nH]1`, the ED50 result in the experiment with Mus musculus [3] was “inactive”. Also, the IC50 in experiment [2] was determined as 76 nM. The molecule also showed an ED50 with Mus musculus [4] of 40 mg/kg.
Regarding `O=C(OC1CCCC1)c1cc2c3ccccc3nc-2c[nH]1`, in experiment [2], the IC50 is 50 nM.
In the case of `c1ccc(CNc2ccc3[nH]c4cnccc4c3c2)cc1`, the IC50 in experiment [2] came to 106 nM. Besides, the ED50 stood at 38 mg/kg in the experiment with Mus musculus [5] and 28 mg/kg with Mus musculus [4].
As for `CC(=O)c1cc2c3ccccc3nc-2c[nH]1`, in experiment [2], the IC50 worked out at 58 nM.
With `COC(=O)c1cc2c(cn1)[nH]c1ccc(NCc3ccccc3)cc12`, the ED50 entry in the experiment on Mus musculus [6] is “inactive”. In experiment [2], this molecule displayed an IC50 of 10 nM. Also, in the experiment with Mus musculus [5], the 50% effect level (ED50) was put at a dose of 15.5 mg/kg.
Regarding `OCc1cc2c3ccccc3nc-2c[nH]1`, in experiment [2], the half-inhibitory concentration (IC50) was found to be 1470 nM.
Take `c1ccc(CNc2ccc3[nH]c4ccccc4c3c2)cc1`: the IC50 in experiment [2] is above 5000 nM.
